For assay [1], the target named is T1, Glutamate receptor ionotropic, kainate 2 (Homo sapiens, UniProt Q13002). Description: Electrophysiological activity at 1 uM domoate from HEK293 cells transfected with ionotropic glutamate receptor kainate 2. Type of assay: functional, cell-based. Summed up: (§1)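 Whole-cell voltage clamp (tight-seal patch clamp) of HEK293 line EAA4-9 stably expressing human GluR6, with cells plated on glass coverslips. Bath: NaCl 138, CaCl2 5, MgCl2 1, KCl 5, HEPES 10, glucose 10 mM, pH 7.4. Pipette: KCl 140, MgCl2 1, HEPES 10, EGTA 0.1 mM, pH 7.2. Test agonist at 1, 10 or 30 uM by bath perfusion with 2.5 uM concanavalin A. Inward current expressed as percent of the response to 1 uM domoate.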
T1 sequence (Q13002 whole entry, the tested form may be a part): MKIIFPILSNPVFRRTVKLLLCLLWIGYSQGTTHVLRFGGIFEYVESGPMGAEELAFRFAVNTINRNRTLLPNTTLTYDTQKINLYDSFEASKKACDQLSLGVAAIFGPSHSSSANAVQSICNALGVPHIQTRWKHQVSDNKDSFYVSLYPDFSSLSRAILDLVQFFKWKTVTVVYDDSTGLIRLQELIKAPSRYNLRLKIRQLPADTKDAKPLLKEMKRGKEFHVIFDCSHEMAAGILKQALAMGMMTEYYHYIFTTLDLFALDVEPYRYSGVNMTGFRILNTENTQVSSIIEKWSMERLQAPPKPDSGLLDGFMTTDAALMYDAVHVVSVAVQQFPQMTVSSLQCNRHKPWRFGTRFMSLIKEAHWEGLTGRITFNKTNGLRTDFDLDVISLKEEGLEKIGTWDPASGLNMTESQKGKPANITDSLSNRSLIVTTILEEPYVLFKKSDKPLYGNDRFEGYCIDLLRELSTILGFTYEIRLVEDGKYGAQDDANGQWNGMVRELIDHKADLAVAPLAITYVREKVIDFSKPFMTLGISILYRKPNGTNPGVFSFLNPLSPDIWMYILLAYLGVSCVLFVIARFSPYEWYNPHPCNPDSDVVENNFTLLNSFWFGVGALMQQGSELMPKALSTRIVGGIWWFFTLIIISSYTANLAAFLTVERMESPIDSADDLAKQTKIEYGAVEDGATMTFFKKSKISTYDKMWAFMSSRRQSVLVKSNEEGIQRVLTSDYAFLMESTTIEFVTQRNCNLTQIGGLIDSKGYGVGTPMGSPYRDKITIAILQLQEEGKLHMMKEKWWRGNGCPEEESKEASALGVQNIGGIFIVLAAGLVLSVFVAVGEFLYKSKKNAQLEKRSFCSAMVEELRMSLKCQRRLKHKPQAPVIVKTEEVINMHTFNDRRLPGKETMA

Assay [2] has as its target Glutamate receptor ionotropic, kainate 2 (Rattus norvegicus, UniProt P42260). Nature of the assay: Inhibition of [3H]kainate binding at rat forebrain ionotropic glutamate receptor kainate 2.
For assay [3], the target named is T1, Glutamate receptor ionotropic, kainate 2. Nature of the assay: Inhibition of [3H]kainate binding at ionotropic glutamate receptor kainate 2. Summed up: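 Frozen EAA4-9 cells (HEK293 stably expressing human GluR6) lysed in ice-cold water and pelleted at 50000g. Membranes washed in 50 mM Tris-HCl, pH 7.5 at 5 °C, to remove glutamate. Nonspecific binding defined with 1 mM L-glutamate, and bound ligand separated by centrifugation. Ki reported.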

For assay [4] the target is unchanged. Nature of the assay: Electrophysiological activity at 30 uM domoate from HEK293 cells transfected with ionotropic glutamate receptor kainate 2. Type of assay: functional, cell-based. Put shortly: as §1
Assay [5] has the same target. Description: Electrophysiological activity at 10 uM domoate from HEK293 cells transfected with Ionotropic glutamate receptor kainate 2. Type of assay: functional, cell-based. Summed up: as §1

pKi: −log10 of the molar value.

Chain of Glutamate receptor ionotropic, kainate 2 (Rattus norvegicus, UniProt P42260) (P42260 whole entry, the tested form may be a part): as the sequence (Q13002 whole entry, the tested form may be a part) above, with F5S, I7V, P11L, R14S, T16S, V17I, L19V, A494V counted along it

With `C=C(c1ccc(CCCC)cc1)[C@H]1CN[C@H](C(=O)O)[C@H]1CC(=O)O`, the results for the Response in assay [1], in assay [4] and in assay [5] were 11%, 63% and 57%, respectively. Moreover, the pKi in assay [2] is 8.32; in assay [3], 6.84.

As for `C=C(C)c1ccc(C(=C)[C@H]2CN[C@H](C(=O)O)[C@H]2CC(=O)O)cc1`, the Response in assay [1] was 17%; in assay [4], 66%; in assay [5], 61%. For the same compound, the pKi in assay [2] is 8.44; in assay [3], 6.88.

Turning to `C=C(c1cccc(OCCC(c2ccccc2)c2ccccc2)c1)[C@@H]1CN[C@H](C(=O)O)[C@H]1CC(=O)O`, the Response in assay [1], in assay [4] and in assay [5] was 0% each time. Further, the pKi in assay [2] is 5.52; in assay [3], less than 5.00.

With `C=C(c1ccc(OCCc2ccccc2)c(C)c1)[C@H]1CN[C@H](C(=O)O)[C@H]1CC(=O)O`, the Response in assay [1] stood at 12%; in assay [4], 71%; in assay [5], 64%. Moreover, in assay [3], the pKi is 6.89.

For the compound `C=C(c1ccc(OCCc2ccccc2)c(OC)c1)[C@H]1CN[C@H](C(=O)O)[C@H]1CC(=O)O`, the Response was 2% in assay [1], 44% in assay [4] and 20% in assay [5]. Further, the pKi in assay [3] was 5.89.

On to `C=C(c1ccc(OCCc2ccccc2)cc1)[C@H]1CN[C@H](C(=O)O)[C@H]1CC(=O)O`, for which the Response was 16% in assay [1], 66% in assay [4] and 52% in assay [5]. Further, the pKi in assay [2] was 8.21; in assay [3], 6.90.

On to `C=C(c1ccccc1)[C@@H]1CN[C@H](C(=O)O)[C@H]1CC(=O)O`, for which the Response result in assay [1], in assay [4] and in assay [5] was “Neurotoxic” throughout. For the same compound, the pKi in assay [2] was 6.64; in assay [3], 5.16.

Take `C=C(c1cccc(-c2ccccc2)c1)[C@H]1CN[C@H](C(=O)O)[C@H]1CC(=O)O`: the Response came to 65% in assay [1], 103% in assay [4] and 98% in assay [5]. In addition, the pKi is 8.68 in assay [2] and 7.04 in assay [3].

On to `C=C(c1cc(C)cc(C)c1)[C@H]1CN[C@H](C(=O)O)[C@H]1CC(=O)O`, for which the figures for the Response in assay [1], in assay [4] and in assay [5] were 23%, 108% and 73%, respectively. For the same compound, the figures for the pKi in assay [2] and in assay [3] were 8.02 and 6.77, respectively.

For `C=C(c1ccc(F)c(C)c1)[C@H]1CN[C@H](C(=O)O)[C@H]1CC(=O)O`, the Response in assay [1] was 38%; in assay [4], 100%; in assay [5], 76%. In addition, the pKi in assay [2] was 8.72; in assay [3], 7.27.

For the compound `CC(c1ccccc1)[C@H]1CN[C@H](C(=O)O)[C@H]1CC(=O)O` (some centres undefined), the Response in assay [1], in assay [4] and in assay [5] was 0% in each case. In assay [3], this compound had a pKi of less than 5.00.

Take `C=C(c1cccc(OCCC(c2ccccc2)c2ccccc2)c1)[C@H]1CN[C@H](C(=O)O)[C@H]1CC(=O)O`: the Response turned out to be 3% in assay [1], 14% in assay [4] and 6% in assay [5]. In addition, the figures for the pKi in assay [2] and in assay [3] were 6.68 and 5.62, respectively.

In the case of `C=C(c1ccc(OCCCCC)c(C)c1)[C@H]1CN[C@H](C(=O)O)[C@H]1CC(=O)O`, the Response in assay [1] came out at 17%; in assay [4] it was 58%; in assay [5], 46%. In assay [3], the pKi was 6.18.

Take `C=C(c1ccc(CC)cc1)[C@H]1CN[C@H](C(=O)O)[C@H]1CC(=O)O`: the Response in assay [1] came out at 22%; in assay [4], 73%; in assay [5] it was 63%. Also, the results for the pKi in assay [2] and in assay [3] were 8.11 and 7.09, respectively.

For `C=C(c1cccc(OCCc2ccccc2)c1)[C@H]1CN[C@H](C(=O)O)[C@H]1CC(=O)O`, the figures for the Response in assay [1], in assay [4] and in assay [5] were 6%, 70% and 43%, respectively. The values for the pKi in assay [2] and in assay [3] were 7.80 and 6.18, respectively.

As to `C=C(c1ccc(CCC)cc1)[C@H]1CN[C@H](C(=O)O)[C@H]1CC(=O)O`, the results for the Response in assay [1], in assay [4] and in assay [5] were 24%, 66% and 54%, respectively. The pKi in assay [2] is 8.44; in assay [3], 6.83.

On to `C=C(c1ccc(F)cc1)[C@H]1CN[C@H](C(=O)O)[C@H]1CC(=O)O`, for which the Response came out at 43% in assay [1], 78% in assay [4] and 76% in assay [5]. Moreover, the pKi was 8.57 in assay [2] and 7.42 in assay [3].

With `C=C(c1cccc(C)c1)[C@H]1CN[C@H](C(=O)O)[C@H]1CC(=O)O`, the results for the Response in assay [1], in assay [4] and in assay [5] were 29%, 74% and 75%, respectively. In addition, the pKi in assay [2] is 8.66; in assay [3], 6.91.

`C=C(c1ccc(C)cc1)[C@H]1CN[C@H](C(=O)O)[C@H]1CC(=O)O`: the Response turned out to be 61% in assay [1], 76% in assay [4] and 72% in assay [5]. The pKi in assay [2] was 8.59; in assay [3], 7.39.

In the case of `C=C(c1cccc(-c2ccccc2)c1)[C@@H]1CN[C@H](C(=O)O)[C@H]1CC(=O)O`, the Response in assay [1], in assay [4] and in assay [5] was 0% in each case. Besides, in assay [3], the negative-log Ki (pKi) is 5.51.

For `C=C(c1cccc(OC)c1)[C@H]1CN[C@H](C(=O)O)[C@H]1CC(=O)O`, the Response came out at 46% in assay [1], 87% in assay [4] and 77% in assay [5]. The negative logarithm of the Ki (pKi) is 8.46 in assay [2] and 7.03 in assay [3].

`C=C(CC)c1ccc(C(=C)[C@H]2CN[C@H](C(=O)O)[C@H]2CC(=O)O)cc1`: the Response amounted to 15% in assay [1], 52% in assay [4] and 38% in assay [5]. The values for the pKi in assay [2] and in assay [3] were 8.05 and 6.54, respectively.

Turning to `C=C(c1ccc(-c2ccccc2)cc1)[C@H]1CN[C@H](C(=O)O)[C@H]1CC(=O)O`, the values for the Response in assay [1], in assay [4] and in assay [5] were 36%, 66% and 58%, respectively. Besides, the pKi in assay [2] is 8.04; in assay [3], 6.88.

In the case of `C=C(c1ccc(C(C)(C)C)cc1)[C@H]1CN[C@H](C(=O)O)[C@H]1CC(=O)O`, the figures for the Response in assay [1], in assay [4] and in assay [5] were 8%, 46% and 31%, respectively. The pKi in assay [2] is 7.73; in assay [3] it was 6.58.

For the compound `C=C(c1ccc(Cl)cc1)[C@H]1CN[C@H](C(=O)O)[C@H]1CC(=O)O`, the Response was determined as 52% in assay [1], 83% in assay [4] and 78% in assay [5]. Besides, the pKi was 8.41 in assay [2] and 7.50 in assay [3].

Take `CC(c1cccc(-c2ccccc2)c1)[C@H]1CN[C@H](C(=O)O)[C@H]1CC(=O)O` (some centres undefined): the values for the Response in assay [1], in assay [4] and in assay [5] were 12%, 16% and 14%, respectively. For the same compound, the pKi in assay [3] is less than 5.00.

On to `C=C(c1ccc(Oc2ccccc2)cc1)[C@H]1CN[C@H](C(=O)O)[C@H]1CC(=O)O`, for which the Response in assay [1] amounted to 15%; in assay [4] it was 62%; in assay [5] it was 59%. In addition, the pKi in assay [2] is 7.92; in assay [3], 6.68.

As for `C=C(c1ccc(OCCCCCc2ccccc2)cc1)[C@H]1CN[C@H](C(=O)O)[C@H]1CC(=O)O`, the Response is 0% in assay [1], 27% in assay [4] and 13% in assay [5]. The pKi in assay [2] is 6.90; in assay [3], 5.89.

Turning to `C=C(c1ccc(C)c(C)c1)[C@H]1CN[C@H](C(=O)O)[C@H]1CC(=O)O`, the Response in assay [1] was 50%; in assay [4] it was 98%; in assay [5], 89%. Besides, the figures for the pKi in assay [2] and in assay [3] were 8.64 and 6.97, respectively.

In the case of `C=C(C)[C@H]1CN[C@H](C(=O)O)[C@H]1CC(=O)O`, the Response in assay [1] was found to be 39%; in assay [4] it was 101%; in assay [5], 85%.

Take `C=C(c1ccccc1)[C@H]1CN[C@H](C(=O)O)[C@H]1CC(=O)O`: the values for the Response in assay [1], in assay [4] and in assay [5] were 48%, 80% and 81%, respectively. In addition, the pKi in assay [2] is 8.80; in assay [3], 7.53.

For the compound `C=C(C)c1ccc(C(=C)[C@@H]2CN[C@H](C(=O)O)[C@H]2CC(=O)O)cc1`, the pKi in assay [2] was 5.27; in assay [3], 5.64.

Turning to `C=C(c1cccc(OCCCC)c1)[C@H]1CN[C@H](C(=O)O)[C@H]1CC(=O)O`, the results for the Response in assay [1], in assay [4] and in assay [5] were 5%, 40% and 8%, respectively. Moreover, the pKi is 7.63 in assay [2] and 6.56 in assay [3].

Consider `C=C(c1ccc(OC)cc1)[C@H]1CN[C@H](C(=O)O)[C@H]1CC(=O)O`, for which the Response stood at 37% in assay [1], 82% in assay [4] and 76% in assay [5]. The pKi in assay [2] is 8.41; in assay [3] it was 7.24.

As to `C=C(c1ccc(OCCCC)cc1)[C@H]1CN[C@H](C(=O)O)[C@H]1CC(=O)O`, the figures for the Response in assay [1], in assay [4] and in assay [5] were 33%, 99% and 86%, respectively. In addition, the pKi in assay [2] was 8.55; in assay [3], 6.83.

The values above are taken from ChEMBL document CHEMBL1129636 (J Med Chem, 1996).
